Assay outcomes deposited in PubChem BioAssay by The Scripps Research Institute Molecular Screening Center.
Sampled rows, rich in hits. Any-hit rate of the full collection: about 4.6%.
OX1R antag-1 – blocks the human orexin 1 receptor | O43613 | OX1R-expressing cells, FRET antagonist read-out | inhibition, % at 6.6 µM | hit rate 1.8% among 330,000 | AID 485270; in the data active = inhibition mostly above about 38%, no sharp cut-off; inactive = mostly below about 40%;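 note: 0% = agonist challenge alone and 100% = reference antagonist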
OX1R antag-2 – blocks the human orexin 1 receptor; CHO/OX1R cells, Fluo-8 calcium fluorescence, orexin A; inhibition, % at 5 µM; hit rate 0.43% among 330,000;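 active = inhibition above its plate's threshold, mean inhibition of all tested compounds on the plate plus 3 SD, cut at about 37% in these data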;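 note: 0% = orexin A challenge wells and 100% = SB-334867-A antagonist wells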
TAAR1 antagonist – antagonists of human TAAR1. Q96RJ0. CHO RD-HGA16 TAAR1, Fluo-8 calcium fluorescence, antagonist. inhibition, % at 3 µM. hit rate 1.5% among 360,000. AID 624466;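 active = inhibition above a per-plate cutoff, the mean inhibition of test compounds on that plate plus 3 SD, cut at about 49% in these data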;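 note: 0% = DMSO plus EC80 beta-PEA response and 100% = DMSO alone without agonist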
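test system = CHO RD-HGA16 cells bearing hTAAR1 | replication = singlicate | controls = DMSO-only wells and EC80 β-PEA-stimulated wells | reagent = EC80 β-phenethylamine stimulus | read-out basis = percent inhibition of PEA-evoked calcium signal, max/basal emission ratio | schedule = seeding 17-24 h prior, 75-min 37 °C, 30-min RT dye loading | signal = kinetic Fluo-8 calcium fluorescence measurement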
TAAR1 agonist – agonists of human TAAR1. Q96RJ0. hit rate 0.99% among 360,000. activation, % at 3 µM. CHO RD-HGA16 TAAR1, Fluo-8 calcium fluorescence; vehicle wells 0%, saturating PEA agonist 100%;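 active = activation above the mean activation of all test compounds in the run plus 3 SD, cut at about 38% in these data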
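Assay system: CHO-derived RD-HGA16 cells with stable Gα16 and human TAAR1; timing: 17-24 h seeding, 75 min 37 °C dye, 30 min RT; read-out: % activation from peak over basal fluorescence ratio, DMSO-to-PEA scaled; measured by: kinetic Fluo-8 calcium fluorescence; benchmarks: low control DMSO, high control PEA (EC100); doses: 3 µM single concentration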
GPR7 antagonist – blocks human GPR7 receptor signaling. P48145. GPR7-expressing cells, fluorescence antagonist assay. inhibition, % at 4.4 µM. hit rate 1.1% among 290,000. AID 1861; in the data active = inhibition above about 16%, passing the limit was not always enough;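 note: cells stimulated with the agonist NPW; 0% = agonist with vehicle and 100% = vehicle without agonist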
Target sequence (P48145 whole entry, looked up): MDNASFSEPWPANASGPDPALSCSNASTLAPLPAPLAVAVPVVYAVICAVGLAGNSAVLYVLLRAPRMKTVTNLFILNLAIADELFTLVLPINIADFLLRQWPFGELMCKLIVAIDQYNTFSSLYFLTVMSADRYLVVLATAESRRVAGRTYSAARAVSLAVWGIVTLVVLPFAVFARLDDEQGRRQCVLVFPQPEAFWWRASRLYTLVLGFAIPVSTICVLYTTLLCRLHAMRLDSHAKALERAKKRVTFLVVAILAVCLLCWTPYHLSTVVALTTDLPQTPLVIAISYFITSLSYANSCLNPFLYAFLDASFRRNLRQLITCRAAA
CHO parental Ca – signal in parental CHO cells, OX1R antagonist counter-screen; parental CHO-K1, ATP-induced calcium, Fluo-8 fluorescence; inhibition, % at 5.6 µM; hit rate 0.63% among 330,000; AID 463079;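 active = inhibition above that plate's mean sample inhibition plus 3 SD, cut at about 26% in these data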;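 note: 0% = ATP-challenged DMSO wells and 100% = DMSO wells without ATP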
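test system = CHO parental line | reagent = ATP stimulus | measured by = intracellular calcium via Fluo-8 no-wash fluorescent dye | control set = ATP and no-ATP DMSO wells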
Numbers without * were called inactive; . = no result given.

SMILES	OX1R antag-1	OX1R antag-2	TAAR1 antagonist	TAAR1 agonist	GPR7 antagonist	CHO parental Ca
CC(C)C[C@H]1CNC(=O)C(=O)N1C[C@@H]1CCCN1C[C@H](Cc1ccccc1)N1C[C@H](Cc2ccccc2)N(CCc2ccccc2)C(=O)C1=O	.	.	-11.2	0.7	.	.
NC(=O)COC(=O)CNC(=O)c1cc(Cl)cc([N+](=O)[O-])c1	53.4*	-14.7	20.7	5.6	-2.2	0.7
CC(C)Cn1c(N)c(C(=O)CSc2ccc3c(c2)OCCO3)c(=O)n(C)c1=O	23.0	21.1	44.3	23.0	8.5	54.5*
O=S(=O)(c1ccccc1)N1CCN(S(=O)(=O)c2ccccc2)c2ccccc21	.	.	16.6	0.2	.	.
COc1ccccc1NC(=O)c1c(Nc2ccccc2F)sc(C(=O)Nc2cccc(Cl)c2)c1N	15.5	36.9	19.0	16.1	10.3	42.5*
CCC(=O)OC1(C(C)=O)CCC2C3CCC4=CC(=O)CCC4(C)C3CCC21C (stereo not given)	.	.	13.3	2.9	.	.
COc1ccc(OC)c(NC(=O)c2cccc(NC(=O)c3ccccc3)c2)c1	54.2*	-13.9	18.0	5.3	-1.3	-14.5
Fc1ccccc1CNc1nc(NCC2CC2)nc2ccsc12	.	.	43.7	37.9*	.	.
CSc1ccc(C2c3[nH]c4ccccc4c3CCN2C(=O)c2ccnn2C)cc1 (stereo not given)	18.7	-23.7	48.6*	13.6	16.6	-0.8
O=C(COc1cccc(NC(=O)c2cccc([N+](=O)[O-])c2)c1)c1ccc(Br)cc1	53.6	21.3	83.3*	18.9	-2.5	9.1
FC(F)(F)c1cccc(NC(=S)N2CCN(c3ccccn3)CC2)c1	1.7	-10.8	17.4	35.6	-3.5	-18.5
CC(=O)Nc1cccc(NC(=O)c2oc3ccccc3c2C)c1	61.8*	10.8	24.3	19.3	-10.6	-8.4
O=C(CNc1ccc2ccccc2c1)N/N=C/c1cc2ccccc2nc1Cl	16.0	-13.7	12.9	0.9	14.3	-4.7
Cc1nc2cc(-c3cccc(F)c3)nn2c(C)c1CCC(=O)NC(C)c1ccc2c(c1)OCCO2 (stereo not given)	49.0*	8.8	19.6	-1.4	-9.4	-25.0
O=C(c1ccccn1)N(Cc1cccs1)C1(C(=O)NC2CCCCC2)CCCCC1	4.6	-17.7	-38.6	0.7	3.0	-19.1
COC(=O)[C@H](Cc1ccccc1)N1Cc2ccccc2Oc2cc(Br)ccc2S1(=O)=O	.	.	28.5	-1.1	.	.
CN(C)c1ccc(NC(=O)Nc2csc3ccccc23)cc1	56.8*	28.6	-14.4	7.5	0.0	-15.0
O=C(NNC(=O)c1ccccc1O)c1ccc(-c2ccc([N+](=O)[O-])cc2)o1	54.6*	3.2	41.2	15.3	.	16.8
O=C(NCCc1cccs1)C1CC(c2c(Cl)cccc2Cl)=NO1 (stereo not given)	24.4	-33.8	13.1	46.6*	-1.3	-13.2
O=S(=O)(c1cccc2cccnc12)n1cnc2ccccc21	21.5	-17.2	-3.6	2.7	12.4*	-11.8
O=Cc1c(Cl)nc2ccccn12	14.4	-12.2	-3.7	8.4	-7.3	-3.9
COc1cc(/C=N/n2cnc3c(sc4nc(C)cc(C)c43)c2=O)ccc1O	7.1	-8.1	.	.	-15.1	-6.7
CCCN(C(=O)c1cc2c(s1)CCC2)c1c(N)n(Cc2ccccc2)c(=O)[nH]c1=O	22.6	-19.1	2.3	-2.1	-9.5	-21.4
O=c1c(-c2nnc(SCc3ccc(Cl)cc3Cl)o2)cccn1Cc1ccccc1	51.7*	49.1*	10.0	5.9	-5.3	43.0*
COc1ccc(CCNC(=O)CSc2ccc3ccccc3c2)cc1OC	63.7*	-3.3	6.1	0.1	-7.1	-25.1
COc1ccc(OC2C(=O)N(Cc3ccc4c(c3)OCO4)C2c2cccs2)cc1 (stereo not given)	16.9	57.9*	55.9*	9.3	-8.4	40.9*
CC1CCCN(C(=S)Nc2ccc(S(=O)(=O)N3CCCCC3)cc2)C1 (stereo not given)	8.7	-20.8	-29.7	29.0	-2.5	-10.4
COc1cc(NC(=O)c2cc(-c3cccc(O)c3)on2)cc(OC)c1OC	38.5*	-13.9	42.5	10.2	-0.8	-4.0
O=C(COc1ccccc1C(=O)O)NC1CCCc2ccccc21 (stereo not given)	12.0	-30.3	-3.9	1.4	13.7	-4.1
Cc1[nH]c2ccccc2c1C(=O)c1c(N)[nH]c(C(=O)c2ccccc2)c1-c1ccc(Cl)cc1	.	.	-14.3	9.7	.	.
